# Laboratory results reported in paper PMC9476207 (ACS Omega, 2022).
# Key:
# Assay in all cases: NCI-60 single-dose antiproliferative screen
# Format in all cases: cell-based
# IGROV1 = conditions: Homo sapiens, IGROV-1, 48 h, read-out: growth percent
# How it was run: (§1)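 NCI-60 protocol. Lines were grown in RPMI 1640 with 5% FBS and 2 mM L-glutamine, plated and incubated 24 h at 37 °C; time-zero plates were TCA-fixed. The test compound was dissolved in DMSO, diluted in medium with 50 μg/mL gentamicin and given once at a final 10^-5 M (DMSO control) for 48 h. Cells were fixed with cold TCA (1 h, 4 °C) and stained with 0.4% SRB in 1% acetic acid for 10 min. Dye was dissolved in 10 mM Trizma base and read at 515 nm. Growth percent was calculated from time-zero, test and control ODs.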
# BT-549 = conditions: Homo sapiens, BT-549, 48 h, read-out: growth percent
# How it was run: as §1
# UACC-257 = conditions: Homo sapiens, UACC-257, 48 h, read-out: growth percent
# How it was run: (§2)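 Cells grown in RPMI 1640 with 5% FBS and 2 mM L-glutamine, plated and held 24 h at 37 °C; time-zero plates TCA-fixed. DMSO stocks were diluted in gentamicin-containing medium to a final 10^-5 M, with a DMSO-only control. Exposure 48 h, 5% CO2. Adherent cells TCA-fixed 1 h at 4 °C, stained with 0.4% SRB, solubilised in 10 mM Trizma base, read at 515 nm. Growth percent derived from ODtzero, ODtest and ODctrl.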
# 786-0 = conditions: Homo sapiens, 786-0, 48 h, read-out: growth percent
# How it was run: as §1
# CCRF-CEM = conditions: Homo sapiens, 48 h, read-out: growth percent
# How it was run: as §1
# M14 = conditions: Homo sapiens, M14, 48 h, read-out: growth percent
# How it was run: as §1
# NCI-H23 = conditions: Homo sapiens, NCI-H23, 48 h, read-out: growth percent
# How it was run: as §1
# EKVX = conditions: Homo sapiens, 48 h, read-out: growth percent
# How it was run: as §1
# NCI-H226 = conditions: Homo sapiens, NCI-H226, 48 h, read-out: growth percent
# How it was run: as §1
# HT29 = conditions: Homo sapiens, HT-29, 48 h, read-out: growth percent
# How it was run: as §1
# T-47D = conditions: Homo sapiens, T47D, 48 h, read-out: growth percent
# How it was run: as §2
# OVCAR-8 = conditions: Homo sapiens, OVCAR-8, 48 h, read-out: growth percent
# How it was run: as §1
# SNB-19 = conditions: Homo sapiens, SNB-19, 48 h, read-out: growth percent
# How it was run: as §2
# COLO205 = conditions: Homo sapiens, COLO 205, 48 h, read-out: growth percent
# How it was run: as §1
# ACHN = conditions: Homo sapiens, 48 h, read-out: growth percent
# How it was run: as §1
# SF-539 = conditions: Homo sapiens, SF-539, 48 h, read-out: growth percent
# How it was run: as §2
# DU-145 = conditions: Homo sapiens, DU-145, 48 h, read-out: growth percent
# How it was run: as §1
# SNB-75 = conditions: Homo sapiens, SNB-75, 48 h, read-out: growth percent
# How it was run: as §2
# TK-10 = conditions: Homo sapiens, TK-10, 48 h, read-out: growth percent
# How it was run: as §2
# MCF-7 = conditions: Homo sapiens, MCF7, 48 h, read-out: growth percent
# How it was run: as §1
Compound,activity at 10 µM (IGROV1),activity at 10 µM (BT-549),activity at 10 µM (UACC-257),activity at 10 µM (786-0),activity at 10 µM (CCRF-CEM),activity at 10 µM (M14),activity at 10 µM (NCI-H23),activity at 10 µM (EKVX),activity at 10 µM (NCI-H226),activity at 10 µM (HT29),activity at 10 µM (T-47D),activity at 10 µM (OVCAR-8),activity at 10 µM (SNB-19),activity at 10 µM (COLO205),activity at 10 µM (ACHN),activity at 10 µM (SF-539),activity at 10 µM (DU-145),activity at 10 µM (SNB-75),activity at 10 µM (TK-10),activity at 10 µM (MCF-7)
"COc1cc(CNC(=O)CCCC/C=C/C(C)C)ccc1OCc1cn(-c2ccc(Cl)cc2)nn1 [14a, (E)-N-(4-((1-(4-Chlorophenyl)-1H-1,2,3-triazol-4-yl)methoxy)-3-methoxybenzyl)-8-methylnon-6-enamide]",93.4%,86.8%,91.6%,92.5%,72.4%,90.6%,78.7%,72%,70.4%,88.4%,71%,79%,87.7%,108%,59.7%,87.1%,98.9%,76.4%,99.3%,84.9%
"COc1cc(CNC(=O)CCCC/C=C/C(C)C)ccc1OCc1cn(-c2ccc(F)cc2)nn1 [14h, (E)-N-(4-((1-(4-Fluorophenyl)-1H-1,2,3-triazol-4-yl)methoxy)-3-methoxybenzyl)-8-methylnon-6-enamide]",97%,91%,90.2%,83.7%,79.7%,94%,81.4%,72.7%,74.2%,106%,73.8%,71.5%,81.3%,120%,81.2%,92.2%,96.1%,83.5%,103%,89.3%
"COc1cc(CNC(=O)CCCC/C=C/C(C)C)ccc1OCc1cn(-c2ccc(C)c(C)c2)nn1 [14p, (E)-N-(4-((1-(3,4-Dimethylphenyl)-1H-1,2,3-triazol-4-yl)methoxy)-3-methoxybenzyl)-8-methylnon-6-enamide]",98.8%,93.7%,81.9%,99.8%,75.5%,93.5%,74.9%,79.3%,86.9%,97.8%,73.2%,83.3%,95.8%,106%,68.5%,105%,108%,91%,109%,86.9%
"COc1cc(CNC(=O)CCCC/C=C/C(C)C)ccc1OCc1cn(-c2ccc(Br)cc2)nn1 [14k, (E)-N-(4-((1-(4-Bromophenyl)-1H-1,2,3-triazol-4-yl)methoxy)-3-methoxybenzyl)-8-methylnon-6-enamide]",72.7%,88.1%,90.5%,92%,94.2%,90.2%,70.2%,72.7%,86.3%,98.1%,68.4%,79.6%,80.9%,103%,87.7%,92.4%,98.8%,90.9%,118%,76.2%
